Laboratory results reported in ChEMBL document CHEMBL3576819, “Design, synthesis, biological evaluation and molecular docking studies of phenylpropanoid derivatives as potent anti-hepatitis B virus agents” (Eur J Med Chem, 2015).

Assays:
[1] = Cytotoxicity against human HepG2.2.15 cells assessed as cell death after 9 days by MTT assay; assay type: cell-based, HepG2 2.2.15
Outline: (§1)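 HepG2.2.15 cells (MEM, 10% FBS, 380 µg/ml G418, 37 °C, 5% CO2) seeded at 1×10^5 cells/ml, cultured 24 h, then exposed to various drug concentrations; drug-containing medium renewed every 3 d. OD read at 450 nm after 9 days; percent cell death calculated; CC50 = concentration killing 50% of cells. Means of at least two experiments.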

[2] = system: Hepatitis B virus; test: Antiviral activity against Hepatitis B virus infected in human HepG2.2.15 cells assessed as inhibition of HBsAg secretion by ELISA; assay type: functional, organism-based; settings: HepG2 2.2.15
Outline: (§2)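 HepG2.2.15 cells (MEM, 10% FBS, 380 µg/ml G418) seeded at 1×10^5 cells/ml, held 24 h at 37 °C, then treated with various drug concentrations; medium with drug renewed every 3 d for up to 9 d. Culture medium sampled on days 3, 6 and 9, stored at -20 °C, and assayed for secreted antigen. Lamivudine as positive control; IC50 = 50% inhibition of secretion; means of at least two experiments.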

[3] = Selectivity index, ratio of CC50 for human HepG2.2.15 cells to IC50 for Hepatitis B virus infected in human HepG2.2.15 cells assessed as inhibition of HBsAg secretion; assay type: functional
Outline: (§3)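 Selectivity index computed as CC50/IC50, with CC50 from cell death of HepG2.2.15 cells after 9 days of treatment (OD 450 nm) and IC50 from 50% inhibition of HBeAg or HBsAg secretion in the same cells; medium with drug renewed every 3 d.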

[4] = system: Hepatitis B virus; test: Antiviral activity against Hepatitis B virus infected in human HepG2.2.15 cells assessed as inhibition of HBeAg secretion by ELISA; assay type: functional, organism-based; settings: HepG2 2.2.15; outline: as §2
[5] = Selectivity index, ratio of CC50 for human HepG2.2.15 cells to IC50 for Hepatitis B virus infected in human HepG2.2.15 cells assessed as inhibition of HBeAg secretion; assay type: functional; outline: as §3
[6] = system: Hepatitis B virus; test: Antiviral activity against Hepatitis B virus infected in human HepG2.2.15 cells assessed as inhibition of HBsAg secretion at 300 uM after 3 days by ELISA; assay type: functional; settings: HepG2 2.2.15, 72 h; outline: as §2
[7] = system: Hepatitis B virus; test: Antiviral activity against Hepatitis B virus infected in human HepG2.2.15 cells assessed as inhibition of HBsAg secretion at 150 uM after 3 days by ELISA; assay type: functional; settings: HepG2 2.2.15, 72 h; outline: as §2
[8] = system: Hepatitis B virus; test: Antiviral activity against Hepatitis B virus infected in human HepG2.2.15 cells assessed as inhibition of HBsAg secretion at 75 uM after 3 days by ELISA; assay type: functional; settings: HepG2 2.2.15, 72 h; outline: as §2
[9] = system: Hepatitis B virus; test: Antiviral activity against Hepatitis B virus infected in human HepG2.2.15 cells assessed as inhibition of HBsAg secretion at 37.5 uM after 3 days by ELISA; assay type: functional; settings: HepG2 2.2.15, 72 h; outline: as §2
[10] = system: Hepatitis B virus; test: Antiviral activity against Hepatitis B virus infected in human HepG2.2.15 cells assessed as inhibition of HBsAg secretion at 300 uM after 6 days by ELISA; assay type: functional; settings: HepG2 2.2.15, 144 h; outline: as §2
[11] = system: Hepatitis B virus; test: Antiviral activity against Hepatitis B virus infected in human HepG2.2.15 cells assessed as inhibition of HBsAg secretion at 150 uM after 6 days by ELISA; assay type: functional; settings: HepG2 2.2.15, 144 h; outline: as §2
[12] = system: Hepatitis B virus; test: Antiviral activity against Hepatitis B virus infected in human HepG2.2.15 cells assessed as inhibition of HBsAg secretion at 75 uM after 6 days by ELISA; assay type: functional; settings: HepG2 2.2.15, 144 h; outline: as §2
[13] = system: Hepatitis B virus; test: Antiviral activity against Hepatitis B virus infected in human HepG2.2.15 cells assessed as inhibition of HBsAg secretion at 37.5 uM after 6 days by ELISA; assay type: functional; settings: HepG2 2.2.15, 144 h; outline: as §2
[14] = system: Hepatitis B virus; test: Antiviral activity against Hepatitis B virus infected in human HepG2.2.15 cells assessed as inhibition of HBsAg secretion at 300 uM after 9 days by ELISA; assay type: functional; settings: HepG2 2.2.15, 216 h; outline: as §2
[15] = system: Hepatitis B virus; test: Antiviral activity against Hepatitis B virus infected in human HepG2.2.15 cells assessed as inhibition of HBsAg secretion at 150 uM after 9 days by ELISA; assay type: functional; settings: HepG2 2.2.15, 216 h; outline: as §2
[16] = system: Hepatitis B virus; test: Antiviral activity against Hepatitis B virus infected in human HepG2.2.15 cells assessed as inhibition of HBsAg secretion at 75 uM after 9 days by ELISA; assay type: functional; settings: HepG2 2.2.15, 216 h; outline: as §2
[17] = system: Hepatitis B virus; test: Antiviral activity against Hepatitis B virus infected in human HepG2.2.15 cells assessed as inhibition of HBsAg secretion at 37.5 uM after 9 days by ELISA; assay type: functional; settings: HepG2 2.2.15, 216 h; outline: as §2
[18] = system: Hepatitis B virus; test: Antiviral activity against Hepatitis B virus infected in human HepG2.2.15 cells assessed as cell survival at 300 uM after 9 days (reference value: 100%); assay type: functional; settings: HepG2 2.2.15, 216 h; outline: as §1
[19] = system: Hepatitis B virus; test: Antiviral activity against Hepatitis B virus infected in human HepG2.2.15 cells assessed as cell survival at 150 uM after 9 days (reference value: 100%); assay type: functional; settings: HepG2 2.2.15, 216 h; outline: as §1
[20] = system: Hepatitis B virus; test: Antiviral activity against Hepatitis B virus infected in human HepG2.2.15 cells assessed as cell survival at 75 uM after 9 days (reference value: 100%); assay type: functional; settings: HepG2 2.2.15, 216 h; outline: as §1
[21] = system: Hepatitis B virus; test: Antiviral activity against Hepatitis B virus infected in human HepG2.2.15 cells assessed as cell survival at 37.5 uM after 9 days (reference value: 100%); assay type: functional; settings: HepG2 2.2.15, 216 h; outline: as §1
[22] = system: Hepatitis B virus; test: Antiviral activity against Hepatitis B virus infected in human HepG2.2.15 cells assessed as inhibition of HBeAg secretion at 300 uM after 3 days by ELISA; assay type: functional; settings: HepG2 2.2.15, 72 h; outline: as §2
[23] = system: Hepatitis B virus; test: Antiviral activity against Hepatitis B virus infected in human HepG2.2.15 cells assessed as inhibition of HBeAg secretion at 150 uM after 3 days by ELISA; assay type: functional; settings: HepG2 2.2.15, 72 h; outline: as §2
[24] = system: Hepatitis B virus; test: Antiviral activity against Hepatitis B virus infected in human HepG2.2.15 cells assessed as inhibition of HBeAg secretion at 75 uM after 3 days by ELISA; assay type: functional; settings: HepG2 2.2.15, 72 h; outline: as §2
[25] = system: Hepatitis B virus; test: Antiviral activity against Hepatitis B virus infected in human HepG2.2.15 cells assessed as inhibition of HBeAg secretion at 37.5 uM after 3 days by ELISA; assay type: functional; settings: HepG2 2.2.15, 72 h; outline: as §2
[26] = system: Hepatitis B virus; test: Antiviral activity against Hepatitis B virus infected in human HepG2.2.15 cells assessed as inhibition of HBeAg secretion at 300 uM after 6 days by ELISA; assay type: functional; settings: HepG2 2.2.15, 144 h; outline: as §2
[27] = system: Hepatitis B virus; test: Antiviral activity against Hepatitis B virus infected in human HepG2.2.15 cells assessed as inhibition of HBeAg secretion at 150 uM after 6 days by ELISA; assay type: functional; settings: HepG2 2.2.15, 144 h; outline: as §2
[28] = system: Hepatitis B virus; test: Antiviral activity against Hepatitis B virus infected in human HepG2.2.15 cells assessed as inhibition of HBeAg secretion at 75 uM after 6 days by ELISA; assay type: functional; settings: HepG2 2.2.15, 144 h; outline: as §2
[29] = system: Hepatitis B virus; test: Antiviral activity against Hepatitis B virus infected in human HepG2.2.15 cells assessed as inhibition of HBeAg secretion at 37.5 uM after 6 days by ELISA; assay type: functional; settings: HepG2 2.2.15, 144 h; outline: as §2
[30] = system: Hepatitis B virus; test: Antiviral activity against Hepatitis B virus infected in human HepG2.2.15 cells assessed as inhibition of HBeAg secretion at 300 uM after 9 days by ELISA; assay type: functional; settings: HepG2 2.2.15, 216 h; outline: as §2
[31] = system: Hepatitis B virus; test: Antiviral activity against Hepatitis B virus infected in human HepG2.2.15 cells assessed as inhibition of HBeAg secretion at 150 uM after 9 days by ELISA; assay type: functional; settings: HepG2 2.2.15, 216 h; outline: as §2
[32] = system: Hepatitis B virus; test: Antiviral activity against Hepatitis B virus infected in human HepG2.2.15 cells assessed as inhibition of HBeAg secretion at 75 uM after 9 days by ELISA; assay type: functional; settings: HepG2 2.2.15, 216 h; outline: as §2
[33] = system: Hepatitis B virus; test: Antiviral activity against Hepatitis B virus infected in human HepG2.2.15 cells assessed as inhibition of HBeAg secretion at 37.5 uM after 9 days by ELISA; assay type: functional; settings: HepG2 2.2.15, 216 h; outline: as §2

## COc1cc(/C=C/C(=O)O/N=C/c2ccco2)cc(OC)c1OC
[1]
  CC50 at 216 h: 1050 µM
[2]
  IC50: 173 µM
[3]
  Ratio CC50/IC50: 6.06
[4]
  IC50: 190 µM
[5]
  Ratio CC50/IC50: 5.54
[6]
  inhibition at 300 µM: 36.7%
[7]
  inhibition at 150 µM: 23.7%
[8]
  inhibition at 75 µM: 16.2%
[9]
  inhibition at 37.5 µM: 8.45%
[10]
  inhibition at 300 µM: 50.1%
[11]
  inhibition at 150 µM: 36.4%
[12]
  inhibition at 75 µM: 28.9%
[13]
  inhibition at 37.5 µM: 15.2%
[14]
  inhibition at 300 µM: 60.8%
[15]
  inhibition at 150 µM: 47.1%
[16]
  inhibition at 75 µM: 36%
[17]
  inhibition at 37.5 µM: 15.8%
[18]
  viability at 300 µM: 76.1%
[19]
  viability at 150 µM: 93.2%
[20]
  viability at 75 µM: 127%
[21]
  viability at 37.5 µM: 133%
[22]
  inhibition at 300 µM: 29.2%
[23]
  inhibition at 150 µM: 22.6%
[24]
  inhibition at 75 µM: 13.2%
[25]
  inhibition at 37.5 µM: 5.59%
[26]
  inhibition at 300 µM: 42.6%
[27]
  inhibition at 150 µM: 34.3%
[28]
  inhibition at 75 µM: 25.8%
[29]
  inhibition at 37.5 µM: 17.9%
[30]
  inhibition at 300 µM: 58%
[31]
  inhibition at 150 µM: 45.1%
[32]
  inhibition at 75 µM: 35.6%
[33]
  inhibition at 37.5 µM: 25.4%
